Results collected from several papers.
Protocols differ between the studies behind these lines.
SIRT6: NAD-dependent protein deacylase sirtuin-6 (SIRT6, Homo sapiens, UniProt Q8N6T7)
PBK: Lymphokine-activated killer T-cell-originated protein kinase (PBK, Homo sapiens, UniProt Q96KB5)
VRK1: Serine/threonine-protein kinase VRK1 (VRK1, Homo sapiens, UniProt Q99986)
BRD7: Bromodomain-containing protein 7 (BRD7, Homo sapiens, UniProt Q9NPI1)
ALK C1156Y: ALK tyrosine kinase receptor (ALK, Homo sapiens, UniProt Q9UM73, C1156Y)

Compound	target	assay	test system	conditions	endpoint	result
NC(=O)c1ccc(C(=O)NOCc2ccc(Sc3ccc(F)cc3)c(C(F)(F)F)c2)cc1	SIRT6	enzyme activity, inhibitor, fluorescence		100 µM	inhibition	90.2%
Cn1c2c(Cl)c(Cl)ccc2c2cn[nH]c(=O)c21	PBK	thermal stability, DSF		10 µM	ΔTm	-0.3 °C
Nc1nonc1-n1cc(C(=O)N/N=C/c2ccccc2)nn1	SIRT6	enzyme activity, inhibitor, fluorescence		100 µM	remaining activity	38.9%
Cn1c2c(c3ccc(Cl)c(Cl)c31)C(C#N)C(C)(C)NC2=O (stereo not drawn)	VRK1	thermal stability, DSF		10 µM	ΔTm	0.1 °C
NC(=O)c1ccc(C(=O)NOCc2ccc(Cl)cc2)cc1	SIRT6	enzyme activity, inhibitor, fluorescence		100 µM	inhibition	79.5%
Oc1ccc(-c2nc(-c3ccncc3)c(-c3ccc(F)cc3)[nH]2)cc1	BRD7	thermal stability, DSF		10 µM	ΔTm	1.3 °C
N#CC1c2c([nH]c3c(Cl)c(Cl)ccc23)C(=O)NC12CCCCC2 (racemic)	PBK	thermal stability, DSF		10 µM	ΔTm	0.8 °C
CC/C(=N\NC(=O)NCc1cccc(O)c1)c1ccc(O)c(C)c1O	ALK C1156Y	enzyme activity, inhibitor		0.1 µM	inhibition	2.3%
CCC1(CC)NC(=O)c2c(c3ccc(Cl)c(Cl)c3n2C)C1C#N (stereo not drawn)	PBK	thermal stability, DSF		10 µM	ΔTm	0 °C
NCCc1ccc(C(=O)NOCc2ccc(C(F)(F)F)cc2)cc1	SIRT6	enzyme activity, inhibitor, fluorescence		100 µM	inhibition	88.4%
Cn1c2c(Cl)c(Cl)ccc2c2cc(N)[nH]c(=O)c21	VRK1	thermal stability, DSF		10 µM	ΔTm	1.3 °C
NS(=O)(=O)c1ccc(Nc2nc(-c3ccc(F)cc3)c3ccccc3n2)cc1	BRD7	binding, competition with immobilised ligand		1 µM	remaining binding	76%
NC(=O)c1ccc(C(=O)NOCc2cc(Cl)cc(Cl)c2)cc1	SIRT6	enzyme activity, inhibitor, fluorescence		100 µM	inhibition	88.2%
Cc1ccc(C(=O)Nc2ccc(CN3CCN(C)CC3)c(C(F)(F)F)c2)cc1C#Cc1cnc2cccnn12	Mitogen-activated protein kinase 6 (MAPK6, Homo sapiens, UniProt Q16659)	enzyme activity, inhibitor		23.5 nM	remaining activity	100%
CC(C)(O)c1cn(-c2ccc(-c3cccc(S(C)(=O)=O)c3)cc2)c(C(C)(C)c2ccccc2Cl)n1	Oxysterols receptor LXR-beta (NR1H2, Homo sapiens, UniProt P55055)	reporter gene, agonist	CV-1		Emax	72%
Nc1ncnc2occ(-c3ccc(NC(=O)Nc4cc(C(F)(F)F)ccc4F)cc3)c12	ALK C1156Y	cell-free assay		20 µM	remaining signal	1.1%
CC(N)c1ccc(C(=O)NOCc2ccc(C(F)(F)F)cc2)cc1 (stereo not drawn)	SIRT6	enzyme activity, inhibitor, fluorescence		100 µM	inhibition	89.2%

Compound	target	assay	test system	conditions	endpoint	result
Cn1c2c(c3ccc(Cl)c(Cl)c31)C(C#N)C1(CCCC1)NC2=O (stereo not drawn)	VRK1	thermal stability, DSF		10 µM	ΔTm	0 °C
O=C(Nc1ccc(S(=O)(=O)N2CCC(Cl)CC2)cc1)c1ccc([N+](=O)[O-])o1	Voltage-dependent N-type calcium channel subunit alpha-1B (Cacna1b, Rattus norvegicus, UniProt Q02294)	cell-free assay		10 µM	inhibition	18%
Nc1nonc1-n1cc(C(=O)N/N=C/c2ccccc2C(=O)O)nn1	SIRT6	enzyme activity, inhibitor, fluorescence		100 µM	remaining activity	84.2%
Cc1cc2c(cc1N1C(=O)c3cccc4c(Cl)ccc(c34)C1=O)n(C)c(=O)n2C	BRD7	thermal stability, DSF		10 µM	ΔTm	2.3 °C
COc1ccc(Sc2ccc(CONC(=O)c3ccc(C(N)=O)cc3)cc2C(F)(F)F)cc1	SIRT6	enzyme activity, inhibitor, fluorescence		100 µM	inhibition	97.4%
Cc1cnc(Nc2ccc(OCCN3CCCC3)cc2)nc1Nc1cccc(S(=O)(=O)NC(C)(C)C)c1	BRD7	thermal stability, DSF		10 µM	ΔTm	0.22 °C
Nc1nonc1-n1cc(C(=O)N/N=C/c2ccc(C(F)(F)F)cc2C(F)(F)F)nn1	SIRT6	enzyme activity, inhibitor, fluorescence		100 µM	remaining activity	32.5%
Cn1c2c(c3ccccc31)C(C#N)C(C)(C)NC2=O (stereo not drawn)	VRK1	thermal stability, DSF		10 µM	ΔTm	-0.1 °C
Nc1nonc1-n1cc(C(=O)N/N=C/c2ccc(C(F)(F)F)cc2[N+](=O)[O-])nn1	SIRT6	enzyme activity, inhibitor, fluorescence		100 µM	remaining activity	24.9%
COc1cc(Cl)c(C(=O)N[C@@H](CN[C@H]2CC[C@@H](N)CC2)Cc2ccc(C#N)cc2)cc1-c1ccc(CN[C@H](C)c2ccc(C)cc2)o1	[Pyruvate dehydrogenase (acetyl-transferring)] kinase isozyme 4, mitochondrial (PDK4, Homo sapiens, UniProt Q16654)	enzyme activity, inhibitor		1 µM	remaining activity	103%
Nc1nonc1-n1cc(C(=O)N/N=C/c2ccccc2Cl)nn1	SIRT6	enzyme activity, inhibitor, fluorescence		100 µM	remaining activity	22.8%
Cn1c2c(Cl)c(Cl)ccc2c2cc[nH]c(=O)c21	PBK	thermal stability, DSF		10 µM	ΔTm	-0.6 °C
Nc1nonc1-n1cc(C(=O)N/N=C/c2cccc([N+](=O)[O-])c2O)nn1	SIRT6	enzyme activity, inhibitor, fluorescence		100 µM	remaining activity	41.4%
NC(=O)c1ccc(C(=O)NOCc2ccc(C(F)(F)F)c(Cl)c2)cc1	SIRT6	enzyme activity, inhibitor, fluorescence		100 µM	inhibition	90.4%
Nc1nonc1-n1cc(C(=O)N/N=C/c2ccc(O)cc2)nn1	SIRT6	enzyme activity, inhibitor, fluorescence		100 µM	remaining activity	34.5%
NC(=O)c1ccc(C(=O)NOCc2ccccc2Cl)cc1	SIRT6	enzyme activity, inhibitor, fluorescence		100 µM	inhibition	78.2%
